The text below walks through data of ChEMBL document CHEMBL1152537, “Special feature of mixed phosphotriester derivatives of cytarabine” (Bioorg Med Chem, 2009).

The subject of data set [1] is MCF7. As to the kind of experiment: Cytotoxicity against deoxynucleoside analogue-resistant human MCF7 1K cells overexpressing ribonucleotide reductase after 3 days by MTT assay. As to conditions: MCF7, 72 h. The class given is functional, cell-based. In short, it runs like this:
(§1)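 Adherent lines (Messa in RPMI, MCF7 in DMEM, each with 10% FBS, L-glutamine and penicillin/streptomycin) seeded at 3000 cells/well and left 24 h at 37 °C before drugs were added over a concentration range. After 3 days at 37 °C, MTT (100 µg) was added for 2 h and the formazan dissolved in isopropanol/HCl/water for optical density.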
Background: Tetrazolium assays rely on reduction of a dye to a coloured formazan, in cell work by metabolically active cells.

For data set [2], the system named is L1210. As to the kind of experiment: Resistance ratio of IC50 for deoxynucleoside analogue-resistant mouse L1210 10K cells to IC50 for deoxynucleoside analogue-sensitive mouse L1210 cells. It counts as functional. In short, it runs like this: (§2)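 RR is the 3-day MTT IC50 in the resistant line divided by the IC50 in its sensitive parental line. Significance between IC50s and RRs was tested by Student's t-test.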

The nature of data set [3]: Cytotoxicity against deoxynucleoside analogue-sensitive human MESSA cells after 3 days by MTT assay. The settings on record: MES-SA, 72 h. It counts as functional, cell-based. In short, it runs like this: as §1
Data set [4] has as its system MCF7. As to the kind of experiment: Cytotoxicity against deoxynucleoside analogue-sensitive human MCF7 cells after 3 days by MTT assay. As to conditions: MCF7, 72 h. It counts as functional, cell-based. The gist of the method:
as §1

Data set [5] concerns CCRF-CEM. As to the kind of experiment: Cytotoxicity against deoxynucleoside analogue-sensitive human CCRF-CEM cells after 3 days by MTT assay. The class given is functional, cell-based. As to conditions: 72 h. In short, it runs like this: (§3)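 Suspension lines (CCRF-CEM, L1210) grown in RPMI with 10% FBS, L-glutamine and penicillin/streptomycin, added at 10,000 cells/well directly to media holding graded drug concentrations. After 3 days at 37 °C, MTT (100 µg) was added for 2 h and the formazan dissolved in isopropanol/HCl/water for optical density.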

The test system of data set [6] is L1210. Kind of data set: Cytotoxicity against deoxycytidine kinase deficient and nucleoside analogue-resistant mouse L1210 10K cells after 3 days by MTT assay. It counts as functional, cell-based. The settings on record: L1210, 72 h. In short, it runs like this:
as §3

Data set [7] relates to CCRF-CEM. As to the kind of experiment: Resistance ratio of IC50 for deoxynucleoside analogue-resistant human CEM/ARAC8C cells to IC50 for deoxynucleoside analogue-sensitive human CCRF-CEM cells. It counts as functional. The gist of the method:
as §2

Data set [8] is described as follows: Cytotoxicity against deoxycytidine kinase deficient and deoxynucleoside analogue-resistant human MESSA 10K cells after 3 days by MTT assay. The class given is functional, cell-based. As to conditions: 72 h. In short, it runs like this:
as §1

In data set [9] the test system is L1210. As to the kind of experiment: Cytotoxicity against deoxynucleoside analogue-sensitive mouse L1210 cells after 3 days by MTT assay. The settings on record: L1210, 72 h. The class given is functional, cell-based. The gist of the method:
as §3

Data set [10] can be described thus: Cytotoxicity against nucleoside transporter deficient and deoxynucleoside analogue-resistant human CEM/ARAC8C cells after 3 days by MTT assay. The settings on record: 72 h. The class given is functional, cell-based.
Data set [11] in a line: Half life in total cell extract of deoxynucleoside analogue-sensitive mouse L1210 cells by HPLC analysis in presence of snake venom phosphodiesterase. It counts as ADME, cell-based.
A short description of data set [12]: Half life in total cell extract of nucleoside analogue-resistant mouse L1210 10K cells by HPLC analysis in presence of snake venom phosphodiesterase. The class given is ADME, cell-based.

Take `Nc1ccn([C@@H]2O[C@H](CO)[C@@H](O)[C@@H]2O)c(=O)n1` [CYTARABINE]: the IC50 was determined as 0.04 µM in the data set with MCF7 [1]; 1.7 µM in data set [3]; 0.004 µM with MCF7 [4]; 0.001 µM in the data set on CCRF-CEM [5]; 103 µM in the data set on L1210 [6]; 6330 µM in data set [8]. The IC50 with L1210 [9] came to 0.0004 µM; in [10], 100 µM. Moreover, the “Ratio IC50” value in the data set on L1210 [2] came out at 257500; in the data set on CCRF-CEM [7], 100000.
On to `Cc1cn([C@H]2C[C@H](O)[C@@H](COP(=O)(O)Oc3ccc([N+](=O)[O-])cc3)O2)c(=O)[nH]c1=O`, for which the half-life in data set [11] and in [12] was 43 min in each case.
As for `Nc1ccn([C@@H]2O[C@H](COP(=O)([O-])Oc3ccccc3)[C@@H](O)[C@@H]2O)c(=O)n1.[Na+]`, the half-life in data set [11] and in data set [12] was 276 min each time.
For `Cc1cn([C@@H]2O[C@H](COP(=O)([O-])Oc3ccccc3)[C@@H](N=[N+]=[N-])[C@@H]2O)c(=O)[nH]c1=O.[Na+]`, the half-life in data set [11] and in [12] was 53 min throughout.

As usually defined, the IC50 is the point on the concentration scale where inhibition reaches its midpoint. Read a high IC50 as a need for much substance. One may read the half-life as the time needed for the level to fall by half in the phase considered.
